According to ChEMBL document CHEMBL1122927, “Metabolism of the nigrostriatal toxin 1-methyl-4-phenyl-1,2,3,6-tetrahydropyridine by liver homogenate fractions” (J Med Chem, 1985):

What was measured:
Type in all cases: ADME
Conditions in all cases: microsomes
[1] = species: Oryctolagus cuniculus; assay: Formation of metabolite by rabbit liver microsomal preparation in presence of Co-O2 (90:10),at 2 hour
How it was run: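 Buffer was saturated with CO-O2 (90:10), and incubation ran in sealed vials under that gas. Rabbit liver microsomes (2–3 mg protein/mL), 100 mM Hepes pH 7.6, NADPH-generating system, 0.5–1.0 mM MPTP, 37 °C, 2 h. Stopped with cold acetonitrile. Nor and N-oxide products quantified by reverse-phase HPLC (254 nm) as nmol/mL per 2 h.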

[2] = species: Oryctolagus cuniculus; assay: Formation of metabolite by rabbit liver microsomal preparation in presence of SKF525A,at 2 hour
How it was run: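 Rabbit liver microsomes were preincubated 5 min with SKF 525A (5 × 10⁻⁴ M) before MPTP (0.5–1.0 mM) was added. Run in 100 mM Hepes pH 7.6 with an NADPH-generating system, 2–3 mg protein/mL, 37 °C, 2 h. Stopped with cold acetonitrile. Nor and N-oxide products quantified by reverse-phase HPLC (254 nm) as nmol/mL per 2 h.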

[3] = species: Oryctolagus cuniculus; assay: Formation of metabolite by rabbit liver microsomal preparation in absence of NADPH, at 2 hours
How it was run: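 Rabbit liver microsomes (2–3 mg protein/mL), 100 mM Hepes pH 7.6, 0.5–1.0 mM MPTP, with the NADPH-generating system omitted; 37 °C for 2 h. Stopped with cold acetonitrile and centrifuged. Nor and N-oxide products measured by reverse-phase HPLC at 254 nm as nmol/mL per 2 h.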

[4] = species: Oryctolagus cuniculus; assay: Formation of metabolite by rabbit liver microsomal preparation in presence of N2,at 2 hour
How it was run: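 Incubation under 100% N2, with N2-saturated buffer in sealed vials. Rabbit liver microsomes (2–3 mg protein/mL), 100 mM Hepes pH 7.6, NADPH-generating system, 0.5–1.0 mM MPTP, 37 °C, 2 h. Stopped with ice-cold acetonitrile. Nor and N-oxide products read by reverse-phase HPLC at 254 nm, expressed as nmol/mL per 2 h.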

[5] = species: Oryctolagus cuniculus; assay: Formation of metabolite by rabbit liver microsomal preparation in presence of NADPH, at 2 hours
How it was run: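 Male New Zealand white rabbit liver microsomes (100000g pellet, 2–3 mg protein/mL) in 100 mM Hepes pH 7.6 with an NADPH-generating system and 0.5–1.0 mM MPTP, in air, 37 °C, 2 h. Stopped with 2 volumes ice-cold acetonitrile, then centrifuged. Reverse-phase HPLC (acetonitrile/100 mM acetic acid 65:35, pH 5.6, 254 nm) quantified nor and N-oxide peaks as nmol/mL per 2 h.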

Structure (SMILES) | Amount of metabolite [1] [nM ml-1] | Amount of metabolite [2] [nM ml-1] | Amount of metabolite [3] [nM ml-1] | Amount of metabolite [4] [nM ml-1] | Amount of metabolite [5] [nM ml-1]
C[N+]1([O-])CC=C(c2ccccc2)CC1 (stereo not given) | 160 | 170 | 0 | 0 | 190
C1=C(c2ccccc2)CCNC1 | 53 | 70 | 0 | 16 | 130
